Measurements from different studies.
Each line is one published result; the experiments were not run side by side.
Target: Dual specificity protein kinase CLK2 (CLK2, Homo sapiens, UniProt P49760)

For `Cc1nn(C)cc1-c1nc2c(N3CCN(Cc4ccc(Cl)cc4)CC3)c(Cl)cnc2[nH]1`, the remaining binding was 77% (binding; competition with immobilised ligand; 1 µM).
With `CC(C)(C)c1cc(C=C(C#N)C#N)cc(Br)c1O` the remaining activity was 104% (enzyme activity; inhibitor; 0.5 µM).
The inhibition of `Cn1cc(-c2cccc(N3CCc4c(sc5c4CC(C)(C)C5)C3=O)c2CO)cc(Nc2ccncn2)c1=O` is reported as 4% (enzyme activity; inhibitor; 1 µM).
With `COc1ncccc1-c1cnn2ccc(N3CCN(C(=O)OC(C)C)CC3)nc12` the remaining binding was 100% (binding; competition with immobilised ligand; 1 µM).
`Nc1ncc(-c2nc(N3CCOCC3)nc(N3CCOCC3)n2)c(C(F)F)n1` gave a remaining binding of 41% (binding; competition with immobilised ligand; 10 µM).
`C#Cc1n[nH]c2c(-c3cn([C@@H](C)c4ccccn4)c(=O)[nH]c3=O)cc(F)cc12` has an inhibition of 7.4% (enzyme activity; inhibitor; 0.1 µM).
`Cn1cc(-c2cc(F)cc(N3CCn4c(cc5c4CCCC5)C3=O)c2CO)cc(Nc2ccc(N3CCN(C4COC4)CC3)cn2)c1=O` has an inhibition of 7% (enzyme activity; inhibitor; 0.1 µM).
The remaining binding of `Cn1cncc1[C@@](O)(COc1ccc(C#N)cc1-c1ccc(OC(F)(F)F)cc1)c1ccc(C#N)cc1` is reported as 90% (cell-free assay; competition with immobilised ligand; 1 µM).
The inhibition of `COc1cc(Nc2ncc(F)c(Nc3ccc4c(n3)NC(=O)C(C)(C)O4)n2)cc(OC)c1OC` is reported as 84% (binding; competition with immobilised ligand; 10 µM).
`O=c1[nH]c2ccccc2n1C1CCN(Cc2ccc(-c3[nH]c4cc5ncnc5cc4nc3-c3ccccc3)cc2)CC1` gave a remaining signal of 114% (cell-free assay; 0.5 µM).
`N#CC1(c2ccccn2)CCN(Cc2cc(C(=O)O)c(=O)n3ccccc23)CC1` has a remaining binding of 100% (cell-free assay; competition with immobilised ligand; 1 µM).
